Reference: ChEMBL document CHEMBL4359902, “Development of novel chromeno[4,3-c]pyrazol-4(2H)-one derivates bearing sulfonylpiperazine as antitumor inhibitors targeting PI3Kα” (Eur J Med Chem, 2019)

Experiments:
HCT-116 [1] = assay: Cell cycle arrest in human HCT116 cells assessed as accumulation at G1 phase at 0.25 uM measured after 24 hrs by propidium iodide staining based flow cytometry analysis (reference value: 42.01 %); type: functional
[2] = target: Phosphatidylinositol 4,5-bisphosphate 3-kinase catalytic subunit alpha isoform (Homo sapiens, UniProt P42336); assay: Inhibition of PI3K-alpha in human HCT116 cells assessed as decrease in phosphorylated Akt protein expression level measured after 24 hrs by Western blot analysis; type: cell-based
Outline: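 HCT-116 cells exposed for 24 h at 0.25, 0.5 and 1 μM, lysed in RIPA buffer, and analysed by SDS-PAGE/PVDF Western blot for p-Akt (Ser473) and p-S6K. β-actin internal control; densitometry mean ± SEM, n = 3.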

HCT-116 [3] = assay: Cell cycle arrest in human HCT116 cells assessed as accumulation at S phase at 0.5 uM measured after 24 hrs by propidium iodide staining based flow cytometry analysis (reference value: 50.12 %); type: functional
HCT-116 [4] = assay: Induction of apoptosis in human HCT116 cells assessed as early apoptotic cells at 0.5 uM measured after 24 hrs by annexin-v-FITC/propidium iodide staining based FACScan flow cytometry analysis (reference value: 10.0 %); type: functional
HCT-116 [5] = assay: Induction of apoptosis in human HCT116 cells assessed as increase in cleaved caspase-9 protein level measured after 24 hrs by Western blot analysis; type: functional, cell-based
Outline: (§1)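 HCT-116 cells treated at 0.25, 0.5 and 1 μM for 24 h, lysed in RIPA buffer with PMSF. Proteins separated by SDS-PAGE (8% or 10%), transferred to PVDF and probed with primary antibodies and HRP secondaries. β-actin served as internal control; bands quantified as bar graphs.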

HCT-116 [6] = assay: Induction of apoptosis in human HCT116 cells assessed as necrotic cells at 0.5 uM measured after 24 hrs by annexin-v-FITC/propidium iodide staining based FACScan flow cytometry analysis (reference value: 1.87 %); type: functional
HCT-116 [7] = assay: Induction of apoptosis in human HCT116 cells assessed as upregulation of BAX expression measured after 24 hrs by Western blot analysis; type: functional, cell-based; outline: as §1
HCT-116 [8] = assay: Induction of apoptosis in human HCT116 cells assessed as early apoptotic cells at 1 uM measured after 24 hrs by annexin-v-FITC/propidium iodide staining based FACScan flow cytometry analysis (reference value: 10.0 %); type: functional
HCT-116 [9] = assay: Induction of apoptosis in human HCT116 cells assessed as late apoptotic cells at 1 uM measured after 24 hrs by annexin-v-FITC/propidium iodide staining based FACScan flow cytometry analysis (reference value: 9.61 %); type: functional
[10] = target: T1, Phosphatidylinositol 4,5-bisphosphate 3-kinase catalytic subunit delta isoform (Homo sapiens, UniProt O00329); assay: Inhibition of PI3Kdelta (unknown origin) using diC8-PI(4,5)P2 as substrate incubated for 3 hrs in presence of ATP by fluorescence polarization assay
T1 sequence (O00329 whole entry): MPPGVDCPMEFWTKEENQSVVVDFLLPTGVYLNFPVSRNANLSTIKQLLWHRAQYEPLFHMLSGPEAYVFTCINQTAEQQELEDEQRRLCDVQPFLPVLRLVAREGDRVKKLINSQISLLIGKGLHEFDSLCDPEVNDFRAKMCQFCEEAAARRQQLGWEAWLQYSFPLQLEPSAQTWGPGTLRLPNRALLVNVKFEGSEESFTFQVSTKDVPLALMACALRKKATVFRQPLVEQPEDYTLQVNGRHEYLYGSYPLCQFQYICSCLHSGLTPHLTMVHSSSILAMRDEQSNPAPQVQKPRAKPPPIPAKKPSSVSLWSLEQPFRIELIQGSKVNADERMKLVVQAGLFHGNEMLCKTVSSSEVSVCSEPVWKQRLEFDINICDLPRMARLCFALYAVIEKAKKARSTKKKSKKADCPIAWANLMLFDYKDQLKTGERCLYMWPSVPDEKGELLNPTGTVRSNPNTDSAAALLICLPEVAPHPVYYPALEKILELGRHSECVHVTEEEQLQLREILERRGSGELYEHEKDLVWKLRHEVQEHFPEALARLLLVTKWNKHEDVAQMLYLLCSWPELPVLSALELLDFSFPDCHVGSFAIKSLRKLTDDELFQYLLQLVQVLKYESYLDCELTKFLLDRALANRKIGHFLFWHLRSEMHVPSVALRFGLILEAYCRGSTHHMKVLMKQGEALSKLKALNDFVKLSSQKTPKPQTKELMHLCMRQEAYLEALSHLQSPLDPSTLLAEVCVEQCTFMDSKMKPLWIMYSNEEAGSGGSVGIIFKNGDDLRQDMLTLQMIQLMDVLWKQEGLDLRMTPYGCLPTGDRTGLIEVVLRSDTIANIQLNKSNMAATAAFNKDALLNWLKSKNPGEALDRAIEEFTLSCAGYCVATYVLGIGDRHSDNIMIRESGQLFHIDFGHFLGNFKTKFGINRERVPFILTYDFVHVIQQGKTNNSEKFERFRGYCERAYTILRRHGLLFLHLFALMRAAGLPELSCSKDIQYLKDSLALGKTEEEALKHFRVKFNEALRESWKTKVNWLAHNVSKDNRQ
Outline: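 Fluorescence polarization competition assay, 10 μL reactions at pH 7: 2.5 mM MgCl₂, 5 mM HEPES, ATP, 10 mM DTT, 50 ng PI3K isoform, diC8-PI(4,5)P2 substrate. After 3 h at room temperature, reactions were chelator-quenched. Phosphoinositide binding protein and fluorophore-labelled tracer were added, then 1 h dark equilibration and polarization read.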

Phosphatidylinositol 4,5-bisphosphate 3-kinase catalytic subunit alpha isoform, sequence (P42336 whole entry, canonical isoform): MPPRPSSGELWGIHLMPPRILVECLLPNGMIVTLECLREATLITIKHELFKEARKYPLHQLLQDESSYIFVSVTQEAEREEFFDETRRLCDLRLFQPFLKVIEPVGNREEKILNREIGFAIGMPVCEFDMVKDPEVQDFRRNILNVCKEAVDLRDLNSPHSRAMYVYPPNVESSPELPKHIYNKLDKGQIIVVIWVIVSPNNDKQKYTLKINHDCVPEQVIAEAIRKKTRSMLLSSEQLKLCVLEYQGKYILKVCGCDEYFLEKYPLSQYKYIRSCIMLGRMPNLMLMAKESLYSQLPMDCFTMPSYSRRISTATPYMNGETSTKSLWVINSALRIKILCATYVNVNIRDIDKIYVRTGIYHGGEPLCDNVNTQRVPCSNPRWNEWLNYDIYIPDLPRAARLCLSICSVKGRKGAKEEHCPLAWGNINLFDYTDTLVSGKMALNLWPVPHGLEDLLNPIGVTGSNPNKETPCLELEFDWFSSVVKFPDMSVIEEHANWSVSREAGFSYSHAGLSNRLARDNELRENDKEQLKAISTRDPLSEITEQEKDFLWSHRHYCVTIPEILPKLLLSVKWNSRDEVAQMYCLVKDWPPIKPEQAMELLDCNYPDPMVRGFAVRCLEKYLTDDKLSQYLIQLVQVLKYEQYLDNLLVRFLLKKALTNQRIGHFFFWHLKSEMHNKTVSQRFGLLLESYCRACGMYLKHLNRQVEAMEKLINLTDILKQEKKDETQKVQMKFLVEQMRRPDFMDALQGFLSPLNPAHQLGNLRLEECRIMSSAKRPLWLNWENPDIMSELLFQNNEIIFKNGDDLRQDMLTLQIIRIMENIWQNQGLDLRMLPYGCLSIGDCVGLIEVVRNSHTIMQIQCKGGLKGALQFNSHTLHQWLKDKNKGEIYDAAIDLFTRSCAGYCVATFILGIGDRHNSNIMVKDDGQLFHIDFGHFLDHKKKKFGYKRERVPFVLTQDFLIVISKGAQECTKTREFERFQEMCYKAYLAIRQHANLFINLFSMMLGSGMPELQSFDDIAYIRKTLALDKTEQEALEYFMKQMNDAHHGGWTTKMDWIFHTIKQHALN

## O=c1oc2ccccc2c2nn(CN3CCN(S(=O)(=O)c4ccc(Cl)c([N+](=O)[O-])c4)CC3)cc12
HCT-116 [1]
  Activity: 46.87%
[2]
  inhibition: Dose-dependent effect
HCT-116 [3]
  Activity: 39.53%
HCT-116 [4]
  Activity: 17.1%
HCT-116 [5]
  Activity: Dose-dependent effect
HCT-116 [6]
  Activity: 6.04%
HCT-116 [7]
  Activity: Dose-dependent effect
HCT-116 [8]
  Activity: 25.5%
HCT-116 [9]
  Activity: 36.9%
[10]
  IC50: 120 nM
